pEC50, pIC50: −log10 of the molar value.
Legend:
[1] = molecular target: T1, Thymidine kinase (Human herpesvirus 2) (UniProt Q6L709); test: Effect on thymidine kinase in the herpes simplex type-2 infected cells; format: functional; design: concentration or dose not given beside the values
T1 sequence (whole entry): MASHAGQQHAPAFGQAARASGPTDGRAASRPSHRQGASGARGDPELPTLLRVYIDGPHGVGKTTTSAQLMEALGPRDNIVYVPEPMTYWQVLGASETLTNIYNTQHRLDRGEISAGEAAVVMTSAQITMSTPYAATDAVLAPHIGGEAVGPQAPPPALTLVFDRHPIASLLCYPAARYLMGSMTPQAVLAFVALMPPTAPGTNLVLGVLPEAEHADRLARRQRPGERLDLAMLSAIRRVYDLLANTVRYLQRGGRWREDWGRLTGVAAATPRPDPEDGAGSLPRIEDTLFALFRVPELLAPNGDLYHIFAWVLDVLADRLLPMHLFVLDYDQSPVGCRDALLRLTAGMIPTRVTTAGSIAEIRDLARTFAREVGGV

Human alphaherpesvirus 2 [2] = test: Antiviral activity against herpes simplex type-2 expressed as ED50; format: functional; details: read-out: ED50 (the source's name)
Procedure, shortened: (§1)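 Plaque reduction in confluent mycoplasma-free Vero cells infected with HSV-1 strain F or HSV-2 strain G (about 100 plaques/well), rocked 1 h, inoculum removed, PBS (pH 7.2) wash. Five or more drug concentrations in maintenance medium with 0.1% pooled human globulin, in replicate.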

Human alphaherpesvirus 2 [3] = test: Antiviral activity against herpes simplex type-2 expressed as ED90; format: functional; procedure, shortened: as §1
Human alphaherpesvirus 1 [4] = test: Antiviral activity against herpes simplex type-1 expressed as ED50; format: functional; details: read-out: ED50 (the source's name); procedure, shortened: as §1
Human alphaherpesvirus 1 [5] = test: Antiviral activity against herpes simplex type-1 expressed as ED90; format: functional; procedure, shortened: as §1
Vero = test: Cytotoxic activity against vero cells was evaluated.; format: functional; details: Chlorocebus sabaeus, read-out: ID50 (the source's name)
Procedure, shortened: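 Drug toxicity measured in rapidly dividing Vero cells over 3 days; 50% inhibitory dose (ID50) derived by linear regression analysis.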

[6] = tested on: Human alphaherpesvirus 1 (HSV-1); test: Ratio of ID50/ID90 in HSV-1 infected cells; format: ADME, organism-based; details: human alphaherpesvirus 1, HSV-1 infected cells; read-out: Therapeutic index
Procedure, shortened: (§2)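 Ratio of two measurements. ID50 came from 3-day growth of rapidly dividing Vero cells, by linear regression. ED90 came from plaque reduction in confluent Vero cells infected with HSV-1 strain F or HSV-2 strain G (about 100 plaques/well). After 1 h adsorption, compounds were added at ≥5 concentrations in medium with 0.1% human globulin. Plaques grew 48 h, then were formalin-fixed, crystal-violet-stained and counted; regression was against log concentration.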

[7] = tested on: Human alphaherpesvirus 2 (HSV-2); test: Ratio of ID50/ID90 in HSV-2 infected cells; format: ADME, organism-based; details: human alphaherpesvirus 2, HSV-2 infected cells; read-out: Therapeutic index; procedure, shortened: as §2
L1210 = test: In vitro inhibitory activity against L1212/0 cell line; format: functional; details: Mus musculus, read-out: ID50 (the source's name)
Procedure, shortened: (§3)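 Mouse leukemia cells (L1210/0, P815/0, P815/Ara-C) at 4×10^4 cells/mL in McCoy's 5A with 15% fetal calf serum, nucleoside added as 20-fold concentrate; 96 h at 37 °C in 5% CO2. Cells Coulter-counted, percent growth inhibition and 50% growth-inhibiting concentration calculated.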

P815 [8] = test: In vitro inhibitory activity against P815/0 cell line; format: functional; details: Mus musculus, read-out: ID50 (the source's name); procedure, shortened: as §3
P815 [9] = test: In vitro inhibitory activity against P815/ara-C cell line; format: functional; details: Mus musculus, read-out: ID50 (the source's name); procedure, shortened: as §3
[10] = tested on: Human alphaherpesvirus 1 (HSV-1); test: (§4) Ratio of ID50/ID90 in HSV-1; format: ADME, organism-based; details: human alphaherpesvirus 1, in vivo; procedure, shortened: as §2
[11] = tested on: Human alphaherpesvirus 2 (HSV-2); test: (§5) Ratio of ID50/ID90 in HSV-2; format: ADME, organism-based; details: human alphaherpesvirus 2, in vivo; procedure, shortened: as §2
Human alphaherpesvirus 1 [12] = test: Effect of compound on thymidine kinase in the herpes simplex type-2 infected cells; format: functional, Human alphaherpesvirus 2
[13] = as §5; format: functional
[14] = as §4; format: functional
[15] = tested on: Human alphaherpesvirus 1 (HSV-1); test: Ratio of ID50/ID90 in HSV-1 in fected cells; format: ADME, organism-based; details: human alphaherpesvirus 1, HSV-1 infected cells; read-out: Therapeutic index; procedure, shortened: as §2

SMILES	Control [1] [%]	pEC50 (Human alphaherpesvirus 2 [2])	ED90 (Human alphaherpesvirus 2 [3]) [µM]	pEC50 (Human alphaherpesvirus 1 [4])	ED90 (Human alphaherpesvirus 1 [5]) [µM]	pIC50 (Vero)	selectivity ratio [6]	selectivity ratio [7]	pIC50 (L1210)	pIC50 (P815 [8])	pIC50 (P815 [9])	selectivity ratio [10]	selectivity ratio [11]	Control (Human alphaherpesvirus 1 [12]) [%]	Therapeutic index [13]	Therapeutic index [14]	selectivity ratio [15]
O=c1[nH]c(=O)n([C@@H]2O[C@H](CO)[C@@H](O)[C@@H]2F)cc1/C=C/Br	86	6.89	0.73	7.17	0.47	4.00	216	138	–	–	–	–	–	–	–	–	–
C[Si](C)(C)C#Cc1cn([C@@H]2O[C@H](CO)[C@@H](O)[C@@H]2F)c(=O)[nH]c1=O	95.8	5.29	32.1	5.24	39.5	4.77	0.4	0.5	4.75	5.01	3.97	–	–	–	–	–	–
Cc1cn([C@@H]2O[C@H](CO)[C@@H](O)[C@@H]2F)c(=O)[nH]c1=O [5-METHYL-2'-FLUOROARAURACIL]	94.1	7.64	0.09	8.00	0.042	5.55	–	–	5.53	6.01	4.91	–	–	–	–	–	–
Nc1nc(=O)n([C@@H]2O[C@H](CO)[C@@H](O)[C@@H]2F)cc1/C=C/I	101	7.57	2.3	7.06	0.74	< 3.70	–	–	–	–	–	> 270	> 87	–	–	–	–
CCOC(=O)/C=C/c1cn([C@@H]2O[C@H](CO)[C@@H](O)[C@@H]2F)c(=O)nc1N	–	< 4.00	>100	< 4.00	>100	3.90	–	–	–	–	–	–	–	107	–	–	–
O=c1[nH]c(=O)n([C@H]2C[C@H](O)[C@@H](CO)O2)cc1/C=C/Br [BRIVUDINE]	110	6.64	17	7.72	0.062	3.72	3080	11	–	–	–	–	–	–	–	–	–
C=Cc1cn([C@@H]2O[C@H](CO)[C@@H](O)[C@@H]2F)c(=O)[nH]c1=O	109	7.05	0.56	8.05	0.043	4.97	251	19	4.54	4.68	4.48	–	–	–	–	–	–
O=c1[nH]c(=O)n([C@@H]2O[C@H](CO)[C@@H](O)[C@@H]2F)cc1/C=C/I	96.2	6.82	0.84	7.43	0.11	4.25	509	67	–	–	–	–	–	–	–	–	–
CCc1cn([C@@H]2O[C@H](CO)[C@@H](O)[C@@H]2F)c(=O)nc1N	101	6.49	4.9	7.46	0.57	3.84	251	29	–	–	–	–	–	–	–	–	–
C#Cc1cn([C@@H]2O[C@H](CO)[C@@H](O)[C@@H]2F)c(=O)nc1N	86.3	6.19	6	5.68	7.5	4.52	4	5	5.00	4.28	< 3.52	–	–	–	–	–	–
O=c1[nH]c(=O)n([C@@H]2O[C@H](CO)[C@@H](O)[C@@H]2F)cc1/C=C/Cl	106	6.28	5.5	7.23	0.7	3.80	227	29	–	–	–	–	–	–	–	–	–
Nc1nc(=O)n([C@@H]2O[C@H](CO)[C@@H](O)[C@@H]2F)cc1/C=C/C(=O)[O-].[Na+]	111	< 4.00	>100	< 4.00	>100	< 3.70	–	–	–	–	–	–	–	–	–	–	–
Nc1nc(=O)n([C@@H]2O[C@H](CO)[C@@H](O)[C@@H]2F)cc1/C=C/Br	104	7.43	4.5	7.17	0.52	4.64	–	–	–	–	–	–	–	–	5	44	–
C=Cc1cn([C@@H]2O[C@H](CO)[C@@H](O)[C@@H]2F)c(=O)nc1N	111	7.21	0.59	7.60	0.4	4.39	103	70	4.97	4.62	< 3.52	–	–	–	–	–	–
C#Cc1cn([C@@H]2O[C@H](CO)[C@@H](O)[C@@H]2F)c(=O)[nH]c1=O	90.8	5.52	7.9	5.72	46.6	4.21	1.3	8	4.63	4.69	4.07	–	–	–	–	–	–
Cc1cn([C@@H]2O[C@H](CO)[C@@H](O)[C@@H]2F)c(=O)nc1N	110	7.59	0.1	8.22	0.048	5.82	–	15	–	–	–	–	–	–	–	–	31

From ChEMBL document CHEMBL1123010, “Nucleosides. 133. Synthesis of 5-alkenyl-1-(2-deoxy-2-fluoro-beta-D-arabinofuranosyl)cytosines and related pyrimidine nucleosides as potential antiviral agents” (J Med Chem, 1985)
